tolC growth inh: growth inhibitors of E. coli tolC mutant, primary screen, strain BW25113 ΔtolC::kan, 384-well | AID 573, 2007 | OD615 | hit rate 2.2% among 65,000 | growth inhibition, % at 10 µM (by protocol);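 active means growth inhibition at or above a cutoff equal to the mean over every tested compound plus 3 SD, cut at about 60% in these data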;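 further: growth measured after 20 h incubation at 37 °C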
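Signal: optical density read at 615 nm; Assay system: E. coli ΔtolC::kan strain BW25113; Times: 20 h incubation with compound, 37 °C; Dosing: 10 µM final, single dose.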
CYP2C19 act: human CYP2C19 activators, primary screen, biochemical, luminescence; Cytochrome P450 2C19 (Homo sapiens), P33261; 96,000 tested, under 10 active; activation factor at 5 µM; AID 1025, 2008; recombinant CYP2C19, luciferin-H EGE luminescence; active compounds read high; 0 = fully inhibited enzyme, 1 = untreated enzyme;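 active means activation factor of at least 2 at 5 µM in the primary screen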;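 further: 0 = wells with 2.5 mM tranylcypromine and 1 = vehicle-only wells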
Target sequence (P33261 whole entry, looked up): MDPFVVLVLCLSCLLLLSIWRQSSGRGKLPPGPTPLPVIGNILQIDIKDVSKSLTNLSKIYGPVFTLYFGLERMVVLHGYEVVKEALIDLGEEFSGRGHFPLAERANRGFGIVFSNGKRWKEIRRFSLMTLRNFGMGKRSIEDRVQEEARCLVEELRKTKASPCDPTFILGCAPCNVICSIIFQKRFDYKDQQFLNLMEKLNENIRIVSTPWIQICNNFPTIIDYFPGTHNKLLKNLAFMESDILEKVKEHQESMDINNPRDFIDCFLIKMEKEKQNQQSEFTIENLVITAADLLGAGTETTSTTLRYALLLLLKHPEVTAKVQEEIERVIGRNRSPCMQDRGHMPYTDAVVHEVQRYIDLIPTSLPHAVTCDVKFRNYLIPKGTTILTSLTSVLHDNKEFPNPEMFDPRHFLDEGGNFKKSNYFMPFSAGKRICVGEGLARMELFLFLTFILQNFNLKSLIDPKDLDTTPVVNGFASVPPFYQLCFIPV
Ecoli WT expand: growth inhibitors of wild-type E. coli, primary screen, strain BW25113, expanded library, OD600; OD600 absorbance; growth inhibition, % at 100 µM; hit rate 0.15% among 98,000; AID 710, 2007;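 active means growth inhibition above about 50% at one test dose, limit read from the data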;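 further: growth measured after 20 h incubation at 37 °C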
CYP2C19 inh: blockers of cytochrome P450 2C19 activity – biochemical, luminescence, ADME assay, primary screen. hit rate 21% among 96,000. CYP2C19 Supersomes, luciferin-H EGE luminescence, 30 min. inhibition, % at 5 µM. AID 778, 2007;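 active means CYP2C19 inhibition above a set limit at 5 µM in the primary screen, cut at about 50% in these data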;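 further: plate controls were negative control wells for no effect and 2.5 mM tranylcypromine positive control for full effect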
CYP2C9 act: human CYP2C9 activators, primary screen, biochemical, luminescence | hit rate 1.4% among 96,000 | activation factor at 5 µM | recombinant CYP2C9, luciferin-H conversion; active compounds read high; factor 1 = untreated enzyme, 0 = blocked | Cytochrome P450 2C9 (Homo sapiens), P11712;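 active means activation factor of 2 or more for CYP2C9 at a 5 µM dose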;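 further: 0 = sulfaphenazole-blocked wells and 1 = vehicle-only wells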
CYP2C9 inh: blockers of cytochrome P450 2C9 activity – biochemical, luminescence, ADME assay, primary screen | CYP2C9 Supersomes, luciferin-H conversion | inhibition, % at 5 µM | hit rate 20% among 96,000;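 active means blocking of liver enzyme CYP2C9 beyond about 50% at 5 µM, limit read from the data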
* hit, by the source's call; · = no result shown. In the library only some 29% were active in any assay of this set; here they are far more common.

SMILES	tolC growth inh	CYP2C19 act	Ecoli WT expand	CYP2C19 inh	CYP2C9 act	CYP2C9 inh
O=C1c2ccccc2C(Nc2ccc(S(=O)(=O)N3CCCCC3)cc2)N1Cc1ccco1 (stereo not drawn)	·	0.6	-9.0	35.5	0.1	89.8*
Cc1cc(C(=O)CC#N)c(C)n1-c1ccc(OC(F)F)cc1	6.1	0.1	4.0	90.6*	0.2	79.0*
O=C(COC(=O)CCOc1ccccc1)NCc1ccco1	-10.7	0.9	0.0	8.6	0.6	37.7
CCN(CC)CCCNC(=O)c1cn(CCOC)c(=O)c2c1c1ccccc1n2C	-12.3	1	9.0	1.3	1	4.2
Cc1ccc(NCc2nc3ccccc3n2C)cc1	7.6	0	12.0	95.9*	0.7	31.1
Cc1nnc(SCC(=O)N2CCCCC2)s1	-11.9	·	-1.0	·	·	·
CCC(C(=O)Nc1ccccc1C(=O)N1CCOCC1)N1C(=O)c2ccccc2C1=O (stereo not drawn)	·	0.9	1.0	14.1	0.8	17.5
COc1ccc(Cl)cc1NC(=O)CN(C)C(C)C(=O)NCC1CCCCC1 (stereo not drawn)	28.4	0	-1.0	99.3*	2.6*	-160.1
Cc1ccc(CSCC(=O)Nc2ccc3c(c2)OCO3)cc1	·	0.4	3.0	59.4*	0.7	32.5
Cc1c(F)cccc1NS(=O)(=O)c1ccccc1C#N	4.8	0.4	4.0	58.9*	0.7	29.4
Cc1ccn2cc(CNC(=O)c3cccs3)nc2c1	·	0.8	3.0	24.7	0.8	16.6
COC(=O)c1[nH]c2ccc(C)cc2c1NC(=O)CN1CCCc2ccccc21	17.4	0.8	5.0	22.9	0.2	84.9*
O=C(CSc1nc(-c2ccccc2)cc(=O)[nH]1)N1CCc2ccccc21	0.9	0.9	-9.0	11.3	0.3	68.6*
CCCOC(=O)c1ccc(-c2c(C)noc2-c2ccc(OC)cc2O)o1	98.8*	0.2	-6.0	80.8*	0.1	92.4*
Cc1cc(C)c(CSc2ncc(-c3ccc([N+](=O)[O-])cc3)[nH]2)c(C)c1	·	0.7	-10.0	34.0	0.3	65.0*
COc1ccc(S(=O)(=O)N(CC(=O)O)c2ccccn2)cc1	·	1.1	14.0	-14.2	1.2	-15.4
CC(C)COC(=O)Cn1cnc2ccc(Br)cc2c1=O	-4.5	0.1	2.0	91.1*	0.4	55.5*
CC1CN(C(=O)COC(=O)c2cccs2)CC(C)O1 (stereo not drawn)	-11.1	1	-2.0	2.5	1.1	-9.5
CSc1nc(C)cc(C)c1S(=O)(=O)c1ccccc1C	·	0.9	2.0	12.2	2.9*	-189.7
COc1ccc(N(CC(=O)NCCC2=CCCCC2)S(C)(=O)=O)cc1	·	0.4	0.0	56.9*	0.3	68.9*
O=C(CSCc1ccc(Br)cc1)N1CCOCC1	-9.0	0.1	-4.0	93.7*	1	4.5
O=C(NC1=NC2CCCCC2N1)c1ccccc1 (stereo not drawn)	9.8	0.7	10.0	31.9	1	2.2
CCOC(=O)C1=C(C)Nc2nc(=S)[nH]n2C1c1ccc(Cl)cc1 (stereo not drawn)	·	0.6	4.0	37.3	0.7	28.3
CC(C)CCSc1nc(N2CCOCC2)c2c(c1C#N)CC(C)(C)OC2	35.7	0.4	-24.0	63.3*	0	98.5*
O=C(C1CCN(S(=O)(=O)c2cnc[nH]2)CC1)N1CCn2c1nc1ccccc12	·	0.4	-2.0	60.5*	0.4	64.1*
SMILES	tolC growth inh	CYP2C19 act	Ecoli WT expand	CYP2C19 inh	CYP2C9 act	CYP2C9 inh
COc1cc(NC(=O)c2ccc(Br)o2)ccc1NC(=O)C(C)C	0.0	0.6	-6.0	38.8	0.8	24.1
Cc1ccc(/C=C(\C#N)C(=O)Nc2c(C)cccc2C)s1	·	0.9	-2.0	13.4	0.4	64.2*
CC(Sc1nc(NCc2ccccc2)nc(N(C)C)n1)C(=O)Nc1ccccc1 (stereo not drawn)	·	0.4	-12.0	57.6*	0.2	81.1*
COC(=O)c1ccc2c(c1)nc(C)n2CCO	-19.3	1.1	7.0	-8.9	1.1	-11.0
CCOCCCNC(=S)N1C2CCC1CC(NC(=O)NC13CC4CC(CC(C4)C1)C3)C2 (stereo not drawn)	·	0.9	-6.0	7.3	0.9	6.2
CCOC(=O)c1sc(NC(=O)CSc2nncs2)c(C(=O)OCC)c1C	-0.7	1	0.0	2.1	0.9	9.5
CC(=O)Nc1ccc(Cl)cc1C(=O)O	-12.9	1	-5.0	-2.3	1	2.8
Cc1occc1-c1nnc(SCC(=O)N2CCOCC2)o1	-23.2	1	-7.0	-0.5	1.1	-7.9
COCCOC(=O)C1=C(C)NC2=C(C(=O)CCC2)C1c1ccc(N(C)C)cc1 (stereo not drawn)	4.6	0.8	·	20.7	0.7	30.0
COc1ccc(Oc2nnc(-c3ccccc3)cc2C#N)cc1	·	1.2	-11.0	-15.9	1.1	-10.6
Cn1c(SCc2ccc(C(=O)Nc3nccs3)cc2)nnc1-c1ccccc1	·	0.7	-3.0	31.6	0.3	67.9*
Cc1cc(Nc2ccc3ccccc3c2)n2ncnc2n1	-2.7	1.1	9.0	-9.7	0.9	11.6
COC(=O)CSc1nnc2c(C)cc3cc4c(cc3n12)OCCO4	-24.7	1.1	·	-6.5	1.1	-9.2
CC1CCN(C(=O)CNS(=O)(=O)c2ccc(Br)s2)CC1	·	0.8	2.0	22.4	0.9	9.6
C=CCNc1nc(N)c(C(=O)c2ccc3c(c2)OCO3)s1	20.1	0.1	14.0	89.7*	1.3	-31.5
COC(=O)C1C2C=CC(C3CC23)C1C(=O)OCC(=O)c1ccc(OC)cc1 (stereo not drawn)	·	0.2	20.0	83.4*	0.6	38.4
COc1ccc(-c2[nH]ncc2Oc2ccccc2OC)c(O)c1	98.9*	0.1	8.0	93.6*	0.3	74.6*
COc1ccc(-c2cc(C(=O)O)[nH]n2)cc1OC	-29.4	1	-3.0	-1.6	1	4.1
Cc1nc(N)sc1-c1nnc(SCC(=O)Nc2nccs2)n1C	-0.2	0.7	0.0	27.1	0.7	34.4
CC1(C(=O)Nc2nccs2)Cc2ccccc2C(=O)O1 (stereo not drawn)	-11.2	1	-5.0	-2.3	1	-0.6
O=C(NCc1ccc(F)cc1)c1cnc(-c2ccccn2)nc1C(F)(F)F	·	1	2.0	-1.4	0.9	13.8
C=CCn1c(-c2cccc3ccccc23)n[nH]c1=S	·	0.1	12.0	92.2*	0.5	52.5*
COC(=O)c1c(NC(=O)CSc2nnc(-c3cccnc3)n2Cc2ccco2)sc(C)c1C	26.6	0.2	-11.0	83.5*	0.1	85.3*
COc1ccccc1NC(=O)CC1COc2ccccc2O1 (stereo not drawn)	·	0.4	3.0	63.8*	1.2	-20.8
